Several values for one entry are separate records, joined by “and”; a condition that tells them apart may be missing. Identical values can stand only once.
What was measured:
[1] = Residual activity was obtained; type: functional
[2] = target: T1, Amine oxidase [flavin-containing] A (Mus musculus, UniProt Q64133); test: The ability (124 umol/kg/day) to inactivate monoamine oxidase A(MAO-A) was tested on brain mitochondrial membranes of mice, for 3 day; details: 72 h
T1 sequence (Q64133 whole entry): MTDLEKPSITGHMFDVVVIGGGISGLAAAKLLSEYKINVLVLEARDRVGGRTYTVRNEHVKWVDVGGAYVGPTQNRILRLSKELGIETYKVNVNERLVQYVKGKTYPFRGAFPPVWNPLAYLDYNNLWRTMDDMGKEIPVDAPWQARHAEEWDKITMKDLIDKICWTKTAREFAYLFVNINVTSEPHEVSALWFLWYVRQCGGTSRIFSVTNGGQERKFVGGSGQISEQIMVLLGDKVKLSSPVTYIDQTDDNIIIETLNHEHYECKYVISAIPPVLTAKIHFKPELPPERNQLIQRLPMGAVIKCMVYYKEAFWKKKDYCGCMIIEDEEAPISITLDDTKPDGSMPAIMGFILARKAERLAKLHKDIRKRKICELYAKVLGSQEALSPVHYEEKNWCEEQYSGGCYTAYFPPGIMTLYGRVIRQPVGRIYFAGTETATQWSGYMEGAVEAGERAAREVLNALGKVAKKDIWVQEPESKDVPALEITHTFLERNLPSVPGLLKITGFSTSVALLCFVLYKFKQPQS

[3] = target: T2, Monoamine oxidase (Mus musculus, UniProt Q8BW75+Q64133); test: The ability (25 umol/kg/day) to inactivate monoamine oxidase (MAO) was tested on brain mitochondrial membranes of mice, for 3 days; type: functional; details: 72 h
T2 sequence (Q8BW75 whole entry): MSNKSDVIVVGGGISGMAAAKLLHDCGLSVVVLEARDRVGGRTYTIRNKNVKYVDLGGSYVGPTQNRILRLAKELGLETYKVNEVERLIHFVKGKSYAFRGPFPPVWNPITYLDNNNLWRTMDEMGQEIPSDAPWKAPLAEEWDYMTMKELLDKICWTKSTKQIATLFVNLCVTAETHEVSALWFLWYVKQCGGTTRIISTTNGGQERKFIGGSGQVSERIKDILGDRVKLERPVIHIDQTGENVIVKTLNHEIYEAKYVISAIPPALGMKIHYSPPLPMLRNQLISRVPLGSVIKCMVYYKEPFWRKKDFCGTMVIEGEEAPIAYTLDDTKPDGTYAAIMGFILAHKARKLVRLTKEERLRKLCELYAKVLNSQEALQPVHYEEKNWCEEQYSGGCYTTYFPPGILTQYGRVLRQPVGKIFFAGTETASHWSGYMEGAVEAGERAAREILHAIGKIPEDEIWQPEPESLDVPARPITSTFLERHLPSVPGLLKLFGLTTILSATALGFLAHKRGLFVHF
T2 sequence (Q64133 whole entry): T1 sequence (Q64133 whole entry)

[4] = Ratio of activities of MAO-B / MAO-A; type: functional
[5] = target: T3, Amine oxidase [flavin-containing] B (Mus musculus, UniProt Q8BW75); test: The ability (124 umol/kg/day) to inactivate monoamine oxidaseB (MAO-B) was tested on brain mitochondrial membranes of mice for 3 day; details: 72 h
T3 sequence (Q8BW75 whole entry): T2 sequence (Q8BW75 whole entry)

[6] = target: T1, Amine oxidase [flavin-containing] A; test: The ability (25 umol/kg/day) to inactivate monoamine oxidase A(MAO-A) was tested on brain mitochondrial membranes of mice, for 3 day; type: functional; details: 72 h
[7] = target: T3, Amine oxidase [flavin-containing] B; test: The ability (25 umol/kg/day) to inactivate monoamine oxidase B (MAO-B) was tested on brain mitochondrial membranes of mice, for 3 day; type: functional; details: 72 h
[8] = target: T3, Amine oxidase [flavin-containing] B; test: The ability of the compound(25 umol/kg/day) to inactivate monoamine oxidase B (MAO-B) was tested on brain mitochondrial membranes of mice, for 3 day.; type: functional; details: 72 h
In short: (§1)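 Male ICR mice (25-35 g), 25 µmol/kg/day ip in sterile saline for 3 days, n = 3; killed day 4, 24 h after last dose. Whole-brain mitochondria isolated by differential centrifugation, lysed in ice-cold water, membranes in 10 mM phosphate pH 7.4. Membranes preincubated 30 min at 37 °C with buffer (total), 3 × 10^-8 M clorgyline (MAO-B), 3 × 10^-7 M deprenyl (MAO-A), or both (residual).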

[9] = target: T2, Monoamine oxidase; test: The ability of the compound(25 umol/kg/day) to inactivate monoamine oxidase (MAO) was tested on brain mitochondrial membranes of mice, for 3 days.; type: functional; details: 72 h; in short: as §1
[10] = target: T1, Amine oxidase [flavin-containing] A; test: The ability of the compound(25 umol/kg/day) to inactivate monoamine oxidase A(MAO-A) was tested on brain mitochondrial membranes of mice, for 3 day.; type: functional; details: 72 h; in short: as §1
[11] = Residual activity was obtained.; type: functional; in short: as §1

SMILES	Activity [1] [nmol/min/mg]	Activity [2] [nmol/min/mg]	Activity [3] [nmol/min/mg]	Ratio [4]	Activity [5] [nmol/min/mg]	Activity [6] [nmol/min/mg]	Activity [7] [nmol/min/mg]	Activity [8]	Activity [9]	Activity [10]	Residual activity [11]
C#CCN(C(=O)OC1=CCN(C)CC1)[C@H](C)Cc1ccccc1	0.45	1.1	1.36	0.63	0.78	–	–	–	–	–	–
C#CCN(C(=O)OC1=CCN(C)CC1)[C@@H](C)Cc1ccccc1	0.2	–	3.75	4.4	–	0.76	3.35	–	–	–	–
C#CCN[C@H](C)Cc1ccccc1 [RNORDEPRENYL]	–	–	–	0.71	–	–	–	0.68 nM	1.31 nM	1.07 nM	0.46 nM
C#CCN(C)[C@H](C)Cc1ccccc1 [SELEGILINE]	–	–	–	0.72 and 0.66	–	–	–	0.46 nM and 0.7 nM	0.84 nM and 1.36 nM	0.64 nM and 1.06 nM	0.24 nM and 0.44 nM

— ChEMBL document CHEMBL1129413, “Synthesis and selective monoamine oxidase B-inhibiting properties of 1-methyl-1,2,3,6-tetrahydropyrid-4-yl carbamate derivatives: potential prodrugs of (R)- and (S)-nordeprenyl” (J Med Chem, 1996)
